In brackets after ≈: the same amount, converted by molar mass.
What was measured:
Plasma [1] = assay: Fraction unbound in rat plasma; type: ADME, cell-free
[2] = Kinetic solubility of the compound in buffer at pH 4; type: physicochemical
Outline: (§1)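 Kinetic aqueous solubility measured in buffers at pH 2, 4 and 7.4.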

Cytochrome P450 1A2 = molecular target: T1, Cytochrome P450 1A2 (Homo sapiens, UniProt P05177); assay: Inhibition of CYP1A2 in human liver microsomes; type: ADME
T1 sequence (P05177 whole entry): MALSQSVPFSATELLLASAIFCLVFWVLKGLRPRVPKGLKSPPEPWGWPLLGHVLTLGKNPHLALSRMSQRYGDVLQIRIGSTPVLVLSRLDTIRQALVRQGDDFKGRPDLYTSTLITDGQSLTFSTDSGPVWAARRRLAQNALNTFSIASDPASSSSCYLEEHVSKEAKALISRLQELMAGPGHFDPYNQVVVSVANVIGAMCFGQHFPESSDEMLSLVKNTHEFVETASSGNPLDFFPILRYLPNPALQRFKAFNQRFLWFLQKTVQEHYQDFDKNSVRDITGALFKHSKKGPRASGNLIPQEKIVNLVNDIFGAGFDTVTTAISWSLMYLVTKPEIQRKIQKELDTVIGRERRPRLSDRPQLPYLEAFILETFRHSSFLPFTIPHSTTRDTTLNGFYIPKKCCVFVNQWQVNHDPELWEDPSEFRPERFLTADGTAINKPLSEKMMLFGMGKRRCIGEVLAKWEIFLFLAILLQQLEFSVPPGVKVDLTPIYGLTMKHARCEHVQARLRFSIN
Outline: (§2)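 CYP1A2, 2C9, 2D6 and 3A4 inhibition measured together in a cocktail assay with human liver microsomes and known probe substrates; IC50 determined.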

[3] = molecular target: Metabotropic glutamate receptor 5 (Rattus norvegicus, UniProt P31424); assay: Positive allosteric modulator activity at rat mGlu5 receptor expressed in HEK293 cells assessed as potentiation of glutamate-induced calcium mobilization by fluorescence assay; type: functional, cell-based; conditions: read-out: EC50
Outline: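 HEK293 cells stably expressing rat mGlu5, 15000 cells/well, grown overnight, loaded with 1 µM Fluo-4AM for 50 min at 37 °C in HBSS/20 mM HEPES/2.5 mM probenecid pH 7.4. Compound added, then an EC20 of glutamate 140 s later and an EC80 90–120 s after that. Fluorescence over basal normalized to maximal glutamate response (100 µM glutamate); compound at up to 30 µM; ≥3 independent determinations.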

[4] = molecular target: Metabotropic glutamate receptor 2 (Rattus norvegicus, UniProt P31421); assay: Positive allosteric modulator activity at rat mGlu2 receptor expressed in HEK293 cells assessed as glutamate-induced GIRK channel-mediated thallium flux treated 140s prior to gluatamate challenge by fluorescence analysis; type: cell-based
Metabotropic glutamate receptor 2, sequence (P31421 whole entry): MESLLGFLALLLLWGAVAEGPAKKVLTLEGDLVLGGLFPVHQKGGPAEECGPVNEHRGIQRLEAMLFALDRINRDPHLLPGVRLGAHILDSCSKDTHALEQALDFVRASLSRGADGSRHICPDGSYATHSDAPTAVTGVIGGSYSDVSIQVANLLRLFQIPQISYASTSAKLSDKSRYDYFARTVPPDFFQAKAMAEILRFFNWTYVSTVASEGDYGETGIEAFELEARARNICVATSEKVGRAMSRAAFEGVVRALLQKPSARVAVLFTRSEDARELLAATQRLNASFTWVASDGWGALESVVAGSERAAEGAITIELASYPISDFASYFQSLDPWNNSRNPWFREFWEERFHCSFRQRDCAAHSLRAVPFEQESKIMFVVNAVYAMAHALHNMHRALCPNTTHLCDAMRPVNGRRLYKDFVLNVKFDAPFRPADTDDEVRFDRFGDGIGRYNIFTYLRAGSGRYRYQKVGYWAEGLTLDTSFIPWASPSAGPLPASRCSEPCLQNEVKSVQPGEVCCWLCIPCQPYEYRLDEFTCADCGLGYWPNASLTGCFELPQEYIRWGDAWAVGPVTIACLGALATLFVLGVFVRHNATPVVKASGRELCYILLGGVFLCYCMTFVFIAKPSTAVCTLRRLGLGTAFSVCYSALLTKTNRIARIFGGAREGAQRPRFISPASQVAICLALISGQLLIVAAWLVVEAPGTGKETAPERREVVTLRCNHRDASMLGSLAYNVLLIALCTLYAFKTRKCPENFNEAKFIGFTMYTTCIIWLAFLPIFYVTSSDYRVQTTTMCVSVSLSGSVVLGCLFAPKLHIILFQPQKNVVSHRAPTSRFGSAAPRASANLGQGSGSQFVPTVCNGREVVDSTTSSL
Outline: (§3)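 HEK293-GIRK cells expressing rat mGlu2, 3, 4, 6, 7 or 8, 15000 cells/well. Vehicle or 10 µM compound added, then 140 s later a glutamate CRC (L-AP4 for mGlu7) in thallium buffer (12 mM thallium sulfate, 10 mM HEPES). Thallium flux through GIRK read by fluorescence.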

[5] = Ratio of unbound drug level in brain to plasma in rat; type: ADME, cell-free
Outline: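 Kp,uu derived from the in vivo brain:plasma ratio and in vitro rat fu,plasma/fu,brain, with the binding values from rat plasma protein and rat brain homogenate binding experiments.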

[6] = molecular target: Metabotropic glutamate receptor 8 (Rattus norvegicus, UniProt P70579); assay: Positive allosteric modulator activity at rat mGlu8 receptor expressed in HEK293 cells assessed as glutamate-induced GIRK channel-mediated thallium flux treated 140s prior to glutamate challenge by fluorescence analysis; type: cell-based; outline: as §3
Metabotropic glutamate receptor 8, sequence (P70579 whole entry): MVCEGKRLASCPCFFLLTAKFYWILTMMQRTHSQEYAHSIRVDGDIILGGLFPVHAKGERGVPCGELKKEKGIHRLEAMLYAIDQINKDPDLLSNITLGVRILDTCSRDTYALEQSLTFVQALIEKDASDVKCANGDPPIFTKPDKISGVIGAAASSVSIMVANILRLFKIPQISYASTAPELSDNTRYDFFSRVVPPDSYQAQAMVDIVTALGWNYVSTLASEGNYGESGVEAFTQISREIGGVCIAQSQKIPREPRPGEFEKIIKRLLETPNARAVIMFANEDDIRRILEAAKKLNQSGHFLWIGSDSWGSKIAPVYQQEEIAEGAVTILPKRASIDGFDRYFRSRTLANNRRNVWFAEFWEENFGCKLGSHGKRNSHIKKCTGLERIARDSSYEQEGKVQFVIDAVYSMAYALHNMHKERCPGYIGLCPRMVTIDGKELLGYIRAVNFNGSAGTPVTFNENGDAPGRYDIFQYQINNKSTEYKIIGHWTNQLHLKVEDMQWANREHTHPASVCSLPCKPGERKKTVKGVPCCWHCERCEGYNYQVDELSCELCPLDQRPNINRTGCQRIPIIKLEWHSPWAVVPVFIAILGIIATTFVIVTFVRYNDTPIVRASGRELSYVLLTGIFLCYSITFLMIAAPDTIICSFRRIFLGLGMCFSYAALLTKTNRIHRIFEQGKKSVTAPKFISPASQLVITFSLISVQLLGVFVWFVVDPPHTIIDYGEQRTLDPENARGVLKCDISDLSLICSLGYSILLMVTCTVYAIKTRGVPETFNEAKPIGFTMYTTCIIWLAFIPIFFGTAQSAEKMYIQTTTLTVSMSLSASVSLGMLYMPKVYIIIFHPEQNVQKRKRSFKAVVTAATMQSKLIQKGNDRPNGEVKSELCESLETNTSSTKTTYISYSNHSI

Rattus norvegicus [7] = assay: Toxicity in Sprague-Dawley rat assessed as motor output at 30 to 100 mg/kg, po after 30 mins by rotarod test; type: organism-based; parameters: dose 30-100 mg/kg, route oral; conditions: in vivo, 0.5 h
Outline: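 Male Sprague–Dawley rats (250–300 g) trained twice on a 20 rpm rotarod (120 s trials); animals below 85 s at baseline were excluded. Rats received 30, 56.6 or 100 mg/kg po in 20% HP-β-CD or vehicle (n = 6) and were tested 30 min later in a 120 s trial; time on the rod was recorded, with a 120 s cutoff.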

Plasma [8] = assay: Fraction unbound in human plasma; type: ADME, cell-free
[9] = Retention time of the compound by LCMS analysis; type: physicochemical
[10] = molecular target: Metabotropic glutamate receptor 7 (Rattus norvegicus, UniProt P35400); assay: Positive allosteric modulator activity at rat mGlu7 receptor expressed in HEK293 cells assessed as L-AP4-induced GIRK channel-mediated thallium flux treated 140s prior to L-AP4 challenge by fluorescence analysis; type: cell-based; outline: as §3
Metabotropic glutamate receptor 7, sequence (P35400 whole entry): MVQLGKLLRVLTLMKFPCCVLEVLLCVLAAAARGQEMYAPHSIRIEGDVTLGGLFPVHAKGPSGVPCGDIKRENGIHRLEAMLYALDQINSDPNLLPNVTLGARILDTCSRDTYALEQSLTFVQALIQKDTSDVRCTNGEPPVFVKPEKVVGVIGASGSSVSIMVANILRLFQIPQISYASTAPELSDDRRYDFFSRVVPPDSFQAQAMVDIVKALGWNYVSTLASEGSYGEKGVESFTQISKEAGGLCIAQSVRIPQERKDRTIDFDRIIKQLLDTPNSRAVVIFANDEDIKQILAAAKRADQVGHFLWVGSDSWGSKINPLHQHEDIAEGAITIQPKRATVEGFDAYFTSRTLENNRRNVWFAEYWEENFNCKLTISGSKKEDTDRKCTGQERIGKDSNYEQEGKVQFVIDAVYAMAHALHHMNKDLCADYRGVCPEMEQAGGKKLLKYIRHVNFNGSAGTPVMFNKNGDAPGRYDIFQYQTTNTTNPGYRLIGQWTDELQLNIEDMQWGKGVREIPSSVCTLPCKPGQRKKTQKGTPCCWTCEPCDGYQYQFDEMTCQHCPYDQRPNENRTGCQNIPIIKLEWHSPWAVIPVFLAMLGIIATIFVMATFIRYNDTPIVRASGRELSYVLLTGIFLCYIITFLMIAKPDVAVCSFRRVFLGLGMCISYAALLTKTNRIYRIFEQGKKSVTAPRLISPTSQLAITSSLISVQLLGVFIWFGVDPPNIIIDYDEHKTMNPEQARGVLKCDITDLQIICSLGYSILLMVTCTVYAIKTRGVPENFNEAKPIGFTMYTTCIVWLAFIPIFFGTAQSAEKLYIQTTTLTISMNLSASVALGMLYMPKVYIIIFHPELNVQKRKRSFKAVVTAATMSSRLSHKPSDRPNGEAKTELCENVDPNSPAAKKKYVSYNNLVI

[11] = Kinetic solubility of the compound in buffer at pH 2; type: physicochemical; outline: as §1
[12] = Solubility of the compound in fasted simulated intestinal fluid at pH 7.2 after 24 hrs; type: ADME; conditions: simulated gi fluid, pH 7.2, 24 h
Outline: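 Solubility in fasted simulated intestinal fluid (FaSSIF), pH 7.2.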

Rattus norvegicus [13] = assay: Antipsychotic activity in Sprague-Dawley rat assessed as reversal of amphetamine-induced hyperlocomotion at 100 mg/kg, po administered for 30 mins prior to amphetamine challenge for 60 mins; type: functional
Outline: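 Male Sprague–Dawley rats (250–375 g), food-deprived the evening before, were habituated 30 min in locomotor chambers. They were then dosed po with vehicle (20% HP-β-CD in water, pH 6–7, max 10 mL/kg) or test article, followed 30 min later by amphetamine 1 mg/kg sc, n = 6–8 per group. Photobeam breaks were counted per 5 min over 120 min. Percent reversal used t = 60–120 totals versus the vehicle + amphetamine group, reported as mean ± SE.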

[14] = molecular target: Metabotropic glutamate receptor 1 (Rattus norvegicus, UniProt P23385); assay: Positive allosteric modulator activity at rat mGlu1 receptor expressed in HEK293 cells assessed as glutamate-induced calcium mobilization treated 140s prior to glutamate challenge by fluorescence assay; type: functional, cell-based
Metabotropic glutamate receptor 1, sequence (P23385 whole entry): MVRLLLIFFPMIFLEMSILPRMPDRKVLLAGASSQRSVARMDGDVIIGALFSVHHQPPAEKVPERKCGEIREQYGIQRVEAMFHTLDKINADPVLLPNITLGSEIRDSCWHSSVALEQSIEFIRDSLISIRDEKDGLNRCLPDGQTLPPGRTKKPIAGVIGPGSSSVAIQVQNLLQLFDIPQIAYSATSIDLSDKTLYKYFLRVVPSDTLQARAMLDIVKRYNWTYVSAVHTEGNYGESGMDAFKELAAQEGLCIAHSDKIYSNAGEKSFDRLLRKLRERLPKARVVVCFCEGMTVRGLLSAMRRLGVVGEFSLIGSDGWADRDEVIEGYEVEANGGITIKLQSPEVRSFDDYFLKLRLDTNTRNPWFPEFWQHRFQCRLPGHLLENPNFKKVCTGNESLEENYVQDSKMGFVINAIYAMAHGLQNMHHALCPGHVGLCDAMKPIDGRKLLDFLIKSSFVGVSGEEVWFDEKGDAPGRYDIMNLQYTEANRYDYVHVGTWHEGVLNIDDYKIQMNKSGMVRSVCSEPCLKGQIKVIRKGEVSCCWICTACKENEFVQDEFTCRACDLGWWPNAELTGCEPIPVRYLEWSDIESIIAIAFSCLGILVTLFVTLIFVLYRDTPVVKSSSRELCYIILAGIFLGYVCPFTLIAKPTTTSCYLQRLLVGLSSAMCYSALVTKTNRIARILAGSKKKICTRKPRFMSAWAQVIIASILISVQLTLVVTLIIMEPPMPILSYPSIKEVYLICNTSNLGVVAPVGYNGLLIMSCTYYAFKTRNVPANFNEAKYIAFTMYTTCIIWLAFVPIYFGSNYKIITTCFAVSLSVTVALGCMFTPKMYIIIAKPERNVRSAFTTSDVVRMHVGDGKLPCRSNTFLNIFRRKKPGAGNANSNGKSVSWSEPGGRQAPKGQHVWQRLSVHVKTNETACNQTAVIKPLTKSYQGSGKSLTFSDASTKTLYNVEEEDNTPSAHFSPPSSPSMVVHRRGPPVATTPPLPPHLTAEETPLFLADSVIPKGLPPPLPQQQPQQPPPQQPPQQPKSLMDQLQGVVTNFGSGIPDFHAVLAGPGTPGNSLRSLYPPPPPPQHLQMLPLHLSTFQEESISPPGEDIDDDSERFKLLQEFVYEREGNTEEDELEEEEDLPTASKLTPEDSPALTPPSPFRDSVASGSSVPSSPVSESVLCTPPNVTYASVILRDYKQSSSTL
Outline: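 HEK293 cells stably expressing rat mGlu1, 20000 cells/well, Fluo-4AM calcium flux. Vehicle or 10 µM compound (final) added, then a glutamate concentration–response curve 140 s later.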

Cytochrome P450 2C9 = Cytochrome P450 2C9 (Homo sapiens, UniProt P11712); assay: Inhibition of CYP2C9 in human liver microsomes; type: ADME; outline: as §2
Cytochrome P450 2C9, sequence (P11712 whole entry): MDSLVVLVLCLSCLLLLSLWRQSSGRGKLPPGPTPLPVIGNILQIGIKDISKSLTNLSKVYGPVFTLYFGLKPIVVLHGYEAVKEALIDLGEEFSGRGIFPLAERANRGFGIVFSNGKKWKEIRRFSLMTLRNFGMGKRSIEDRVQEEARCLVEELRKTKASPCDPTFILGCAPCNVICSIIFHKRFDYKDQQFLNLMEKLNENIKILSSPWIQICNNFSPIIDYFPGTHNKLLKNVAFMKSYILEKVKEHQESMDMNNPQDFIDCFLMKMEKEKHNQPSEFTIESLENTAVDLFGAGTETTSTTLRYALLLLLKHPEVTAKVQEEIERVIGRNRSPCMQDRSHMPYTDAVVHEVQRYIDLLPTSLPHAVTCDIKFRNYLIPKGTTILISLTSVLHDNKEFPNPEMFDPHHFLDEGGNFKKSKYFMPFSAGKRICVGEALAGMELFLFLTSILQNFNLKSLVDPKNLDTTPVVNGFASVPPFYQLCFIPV

Rattus norvegicus [15] = assay: Toxicity in Sprague-Dawley rat assessed as somatomotor nervous system deficit at 100 mg/kg, po measured up to 4 hrs by irwin neurological test; type: organism-based; parameters: dose 100 mg/kg, route oral; conditions: in vivo
Outline: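 Male Sprague–Dawley rats (250–300 g) scored at baseline, then given vehicle (20% HP-β-CD) or 100 mg/kg po (n = 6 each). Modified Irwin battery repeated at 30 min, 1 h and 4 h; each end point scored 0, 1 or 2; significance taken at p ≤ 0.05.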

Rattus norvegicus [16] = assay: Antipsychotic activity in po dosed Sprague-Dawley rat assessed as reversal of amphetamine-induced hyperlocomotion administered for 30 mins prior to amphetamine challenge for 60 mins; type: functional, organism-based
Outline: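 Male Sprague–Dawley rats (250–375 g), food-deprived overnight, habituated 30 min in locomotor chambers. Compound given po (3–100 mg/kg in 20% HP-β-CD, pH 6–7, ≤10 mL/kg) 30 min before amphetamine 1 mg/kg sc, then monitored 60 min (120 min total). Photobeam breaks over 60–120 min give percent reversal against the vehicle+amphetamine group, mean ± SE, n = 6–8.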

[17] = Fraction unbound in rat brain; type: ADME, tissue-based
Outline: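 Fraction unbound measured by rat brain homogenate binding.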

[18] = Cmax in Sprague-Dawley rat at 10 mg/kg, po; type: ADME, organism-based; parameters: dose 10 mg/kg, route oral; conditions: in vivo

O=C1NCCc2nc(OCc3cccc(F)c3)ccc21
Fu (Plasma [1]): 0.034
Kinetic_solubility [2]: 29 µM
IC50 (Cytochrome P450 1A2): 25.7 µM
EC50 [3]: 0.225 µM
EC50 [4]: > 10 µM
K(p,uu,brain) [5]: 1.1
EC50 [6]: > 10 µM
Activity (Rattus norvegicus [7]): Non-toxic
Fu (Plasma [8]): 0.047
Retention_time [9]: 0.736 min
EC50 [10]: > 10 µM
Kinetic_solubility [11]: 38 µM
solubility [12]: 31 µg/mL (≈ 114 µM)
inhibition in vivo at 100 mg/kg (Rattus norvegicus [13]): 55%
EC50 [14]: > 10 µM
IC50 (Cytochrome P450 2C9): > 30 µM
Activity (Rattus norvegicus [15]): Non-toxic
inhibition (Rattus norvegicus [16]): Dose-dependent effect
fraction unbound [17]: 0.02
Cmax [18]: 3.36 µM
